Measurements from ChEMBL document CHEMBL3774312, “5-Substituted 3-isopropyl-7-[4-(2-pyridyl)benzyl]amino-1(2)H-pyrazolo[4,3-d]pyrimidines with anti-proliferative activity as potent and selective inhibitors of cyclin-dependent kinases” (Eur J Med Chem, 2016).
Calls of active or inactive are those of the source. The rule behind the calls is not given here.

Tests used:
[1] = biological target: Cyclin-dependent kinase 4 (Homo sapiens, UniProt P11802); assay: Inhibition of CDK4 (unknown origin)
[2] = biological target: Calcium/calmodulin-dependent protein kinase kinase 2 (Homo sapiens) (UniProt Q96RR4); assay: Inhibition of recombinant CAMKKB (unknown origin) assessed as residual activity at 1 uM relative to control
[3] = biological target: Calcium/calmodulin-dependent protein kinase type 1 (Homo sapiens) (UniProt Q14012); assay: Inhibition of recombinant CAMK1 (unknown origin) assessed as residual activity at 1 uM relative to control
[4] = biological target: Ribosomal protein S6 kinase alpha-1 (Homo sapiens) (UniProt Q15418); assay: Inhibition of recombinant RSK1 (unknown origin) assessed as residual activity at 1 uM relative to control
[5] = system: K562; assay: Cytotoxicity against human K562 cells assessed as reduction in cell viability after 72 hrs by calcein AM staining based fluorescence assay; type: functional; settings: K562, 72 h
Procedure, shortened: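 Cells were grown in DMEM with 10% FBS, penicillin and streptomycin at 37 °C in 5% CO2. Three doses were tested in triplicate for 72 h.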

[6] = (§1) Cytotoxicity against human HCT116 cells assessed as reduction in cell viability after 72 hrs by calcein AM staining based fluorescence assay; type: functional; settings: HCT-116, 72 h
Procedure, shortened: (§2)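 Cells were grown in DMEM with 10% FBS, penicillin and streptomycin at 37 °C in 5% CO2. Three doses were tested in triplicate for 72 h. Live cells were read by Calcein AM fluorescence at 485/538 nm.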

[7] = system: HCT-116; assay: as §1; type: functional; procedure, shortened: as §2
[8] = biological target: Cyclin-dependent kinase 7 (Homo sapiens, UniProt P50613); assay: Inhibition of CDK7 (unknown origin)
[9] = Cell cycle arrest in BrdU pulse-labelled human HCT116 cells assessed as decrease in cells at S phase at 125 to 500 nM after 24 hrs by propidium iodide staining based flow cytometry; type: functional; settings: HCT-116
[10] = system: HCT-116; assay: Induction of apoptosis in human HCT116 cells assessed as caspase3 activation using Ac-DEVD-AMC as substrate preincubated for 24 hrs followed by substrate addition measured after 3 hrs by fluorescence assay; type: functional, cell-based
[11] = system: G-361; assay: Induction of apoptosis in human G361 cells assessed as caspase7 activation using Ac-DEVD-AMC as substrate at 5 times IC50 preincubated for 24 hrs followed by substrate addition measured after 3 hrs by fluorescence assay; type: functional, cell-based
[12] = biological target: Cyclin-dependent kinase 2 (Homo sapiens) (UniProt P24941); assay: Inhibition of CDK2 in human G361 cells assessed as reduction in phosphorylation of RNA polymerase 2 at C-terminus at 1 uM incubated for 0.5 to 24 hrs by immunoblotting analysis; type: cell-based; settings: G-361
Procedure, shortened: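 Treated G361 cells were lysed in Laemmli buffer, run on SDS-PAGE and blotted to nitrocellulose. Blots were probed overnight with antibodies to RNA polymerase II phosphorylated at S5 and S2, and to total RNA polymerase II (ARNA-3). Peroxidase secondaries were then applied and signal was detected by ECL with a CCD camera.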

[13] = biological target: Serine/threonine-protein kinase STK11 (Homo sapiens) (UniProt Q15831); assay: Inhibition of recombinant LKB1 (unknown origin) assessed as residual activity at 1 uM relative to control
[14] = biological target: Proto-oncogene tyrosine-protein kinase Src (Homo sapiens) (UniProt P12931); assay: Inhibition of recombinant SRC (unknown origin) assessed as residual activity at 1 uM relative to control
[15] = biological target: Casein kinase II (Homo sapiens) (UniProt P67870+P68400+P19784); assay: Inhibition of recombinant CK2 (unknown origin) assessed as residual activity at 1 uM relative to control; type: protein-complex assay
[16] = biological target: Myosin light chain kinase, smooth muscle (Homo sapiens) (UniProt Q15746); assay: Inhibition of recombinant smMLCK (unknown origin) assessed as residual activity at 1 uM relative to control
[17] = biological target: Serine/threonine-protein kinase TBK1 (Homo sapiens) (UniProt Q9UHD2); assay: Inhibition of recombinant TBK1 (unknown origin) assessed as residual activity at 1 uM relative to control
[18] = organism: Homo sapiens; assay: Inhibition of recombinant PKA (unknown origin) assessed as residual activity at 1 uM relative to control
[19] = biological target: Serine/threonine-protein kinase PLK1 (Homo sapiens) (UniProt P53350); assay: Inhibition of recombinant PLK1 (unknown origin) assessed as residual activity at 1 uM relative to control
[20] = biological target: Receptor-interacting serine/threonine-protein kinase 2 (Homo sapiens) (UniProt O43353); assay: Inhibition of recombinant RIPK2 (unknown origin) assessed as residual activity at 1 uM relative to control
[21] = biological target: High affinity nerve growth factor receptor (Homo sapiens) (UniProt P04629); assay: Inhibition of recombinant TrkA (unknown origin) assessed as residual activity at 1 uM relative to control
[22] = biological target: Glycogen synthase kinase-3 beta (Homo sapiens) (UniProt P49841); assay: Inhibition of recombinant GSK3beta (unknown origin) assessed as residual activity at 1 uM relative to control
[23] = biological target: Serine/threonine-protein kinase 3 (Homo sapiens) (UniProt Q13188); assay: Inhibition of recombinant MST2 (unknown origin) assessed as residual activity at 1 uM relative to control
[24] = biological target: Receptor tyrosine-protein kinase erbB-4 (Homo sapiens) (UniProt Q15303); assay: Inhibition of recombinant HER4 (unknown origin) assessed as residual activity at 1 uM relative to control
[25] = biological target: Tyrosine-protein kinase Lck (Homo sapiens) (UniProt P06239); assay: Inhibition of recombinant LCK (unknown origin) assessed as residual activity at 1 uM relative to control
[26] = biological target: Mitogen-activated protein kinase 14 (Homo sapiens) (UniProt Q16539); assay: Inhibition of recombinant p38alpha MAP kinase (unknown origin) assessed as residual activity at 1 uM relative to control
[27] = biological target: Mitogen-activated protein kinase kinase kinase 7 (Homo sapiens) (UniProt O43318); assay: Inhibition of recombinant TAK1 (unknown origin) assessed as residual activity at 1 uM relative to control
[28] = biological target: Homeodomain-interacting protein kinase 2 (Homo sapiens) (UniProt Q9H2X6); assay: Inhibition of recombinant HIPK2 (unknown origin) assessed as residual activity at 1 uM relative to control
[29] = biological target: RAC-alpha serine/threonine-protein kinase (Homo sapiens) (UniProt P31749); assay: Inhibition of recombinant PKBalpha (unknown origin) assessed as residual activity at 1 uM relative to control
[30] = biological target: Serine/threonine-protein kinase Sgk1 (Homo sapiens) (UniProt O00141); assay: Inhibition of recombinant SGK1 (unknown origin) assessed as residual activity at 1 uM relative to control
[31] = biological target: Vascular endothelial growth factor receptor (Homo sapiens) (UniProt P17948+P35916+P35968); assay: Inhibition of recombinant VEGFR (unknown origin) assessed as residual activity at 1 uM relative to control; type: protein assay
[32] = biological target: Tyrosine-protein kinase SYK (Homo sapiens) (UniProt P43405); assay: Inhibition of recombinant SYK (unknown origin) assessed as residual activity at 1 uM relative to control
[33] = system: MCF7; assay: Cell cycle arrest in BrdU pulse-labelled human MCF7 cells assessed as accumulation at late S phase at 8 to 250 nM after 24 hrs by propidium iodide staining based flow cytometry; type: functional

Chain of Serine/threonine-protein kinase TBK1 (Homo sapiens) (Q9UHD2 whole entry): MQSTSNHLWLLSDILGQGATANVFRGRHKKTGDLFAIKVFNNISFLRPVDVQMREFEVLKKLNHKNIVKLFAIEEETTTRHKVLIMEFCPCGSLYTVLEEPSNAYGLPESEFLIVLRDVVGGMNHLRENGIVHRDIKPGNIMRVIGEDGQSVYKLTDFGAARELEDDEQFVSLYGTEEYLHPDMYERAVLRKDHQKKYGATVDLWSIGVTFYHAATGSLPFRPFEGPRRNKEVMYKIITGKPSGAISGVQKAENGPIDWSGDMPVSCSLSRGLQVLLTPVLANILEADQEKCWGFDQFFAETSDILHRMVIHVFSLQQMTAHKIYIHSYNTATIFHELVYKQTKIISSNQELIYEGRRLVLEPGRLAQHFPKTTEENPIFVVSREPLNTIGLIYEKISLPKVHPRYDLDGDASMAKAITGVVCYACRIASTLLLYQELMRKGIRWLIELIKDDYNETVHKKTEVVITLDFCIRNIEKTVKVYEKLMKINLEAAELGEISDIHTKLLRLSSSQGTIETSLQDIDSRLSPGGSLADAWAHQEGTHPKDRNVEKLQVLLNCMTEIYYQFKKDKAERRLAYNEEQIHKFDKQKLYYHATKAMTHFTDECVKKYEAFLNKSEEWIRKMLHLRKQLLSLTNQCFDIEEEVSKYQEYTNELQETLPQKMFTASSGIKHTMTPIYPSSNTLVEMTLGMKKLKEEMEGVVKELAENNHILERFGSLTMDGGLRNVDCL
Chain of Calcium/calmodulin-dependent protein kinase type 1 (Homo sapiens) (Q14012 whole entry, looked up): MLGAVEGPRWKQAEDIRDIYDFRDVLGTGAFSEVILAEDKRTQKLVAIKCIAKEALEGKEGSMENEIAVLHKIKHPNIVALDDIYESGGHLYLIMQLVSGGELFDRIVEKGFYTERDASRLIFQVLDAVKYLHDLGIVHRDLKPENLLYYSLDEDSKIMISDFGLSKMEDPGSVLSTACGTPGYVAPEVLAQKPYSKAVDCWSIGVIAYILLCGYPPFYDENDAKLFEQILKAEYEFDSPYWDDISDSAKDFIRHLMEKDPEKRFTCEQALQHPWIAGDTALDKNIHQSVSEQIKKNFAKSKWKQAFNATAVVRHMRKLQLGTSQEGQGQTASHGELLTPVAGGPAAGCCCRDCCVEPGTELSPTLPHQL
Chain of Mitogen-activated protein kinase kinase kinase 7 (Homo sapiens) (O43318 whole entry): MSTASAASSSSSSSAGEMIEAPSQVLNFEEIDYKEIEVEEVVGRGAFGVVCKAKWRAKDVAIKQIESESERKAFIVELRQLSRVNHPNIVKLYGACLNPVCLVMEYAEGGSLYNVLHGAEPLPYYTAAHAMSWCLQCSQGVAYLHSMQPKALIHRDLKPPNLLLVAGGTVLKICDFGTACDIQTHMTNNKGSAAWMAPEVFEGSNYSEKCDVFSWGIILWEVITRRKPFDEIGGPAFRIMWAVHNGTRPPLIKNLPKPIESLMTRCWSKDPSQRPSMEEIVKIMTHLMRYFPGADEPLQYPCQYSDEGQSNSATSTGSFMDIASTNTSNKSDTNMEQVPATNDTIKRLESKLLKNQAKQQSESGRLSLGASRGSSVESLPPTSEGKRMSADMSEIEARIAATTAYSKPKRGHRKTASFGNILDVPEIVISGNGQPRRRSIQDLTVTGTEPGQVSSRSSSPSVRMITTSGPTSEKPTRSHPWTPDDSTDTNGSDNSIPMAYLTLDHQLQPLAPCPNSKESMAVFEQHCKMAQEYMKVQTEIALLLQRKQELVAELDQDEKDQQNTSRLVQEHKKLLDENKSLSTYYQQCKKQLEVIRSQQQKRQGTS
Chain of Serine/threonine-protein kinase 3 (Homo sapiens) (Q13188 whole entry): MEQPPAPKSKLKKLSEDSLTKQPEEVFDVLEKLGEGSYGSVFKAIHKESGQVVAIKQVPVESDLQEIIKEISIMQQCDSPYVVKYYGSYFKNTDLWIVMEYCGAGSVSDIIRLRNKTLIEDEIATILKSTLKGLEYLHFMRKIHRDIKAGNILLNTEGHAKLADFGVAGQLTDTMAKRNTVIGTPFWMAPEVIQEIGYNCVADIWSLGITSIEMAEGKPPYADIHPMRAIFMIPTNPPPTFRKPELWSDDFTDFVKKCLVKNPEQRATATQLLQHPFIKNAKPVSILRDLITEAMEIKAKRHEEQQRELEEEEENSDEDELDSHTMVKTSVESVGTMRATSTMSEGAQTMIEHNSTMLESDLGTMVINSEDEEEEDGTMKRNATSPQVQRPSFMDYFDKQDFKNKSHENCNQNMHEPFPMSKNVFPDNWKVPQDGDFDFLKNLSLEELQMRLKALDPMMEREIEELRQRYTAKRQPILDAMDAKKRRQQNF
Chain of Serine/threonine-protein kinase Sgk1 (Homo sapiens) (O00141 whole entry): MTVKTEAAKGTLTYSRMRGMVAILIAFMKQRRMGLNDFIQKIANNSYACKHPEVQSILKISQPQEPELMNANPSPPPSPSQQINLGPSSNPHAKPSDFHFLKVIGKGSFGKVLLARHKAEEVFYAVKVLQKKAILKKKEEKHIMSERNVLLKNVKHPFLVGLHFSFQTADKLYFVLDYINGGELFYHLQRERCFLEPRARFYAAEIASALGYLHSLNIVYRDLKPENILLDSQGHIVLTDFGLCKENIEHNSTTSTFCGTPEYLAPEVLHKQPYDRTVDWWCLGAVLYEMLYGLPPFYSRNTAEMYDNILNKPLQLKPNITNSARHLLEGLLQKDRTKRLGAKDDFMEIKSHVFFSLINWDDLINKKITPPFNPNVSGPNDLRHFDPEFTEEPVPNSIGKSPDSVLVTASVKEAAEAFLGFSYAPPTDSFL
Chain of Myosin light chain kinase, smooth muscle (Homo sapiens) (Q15746 whole entry): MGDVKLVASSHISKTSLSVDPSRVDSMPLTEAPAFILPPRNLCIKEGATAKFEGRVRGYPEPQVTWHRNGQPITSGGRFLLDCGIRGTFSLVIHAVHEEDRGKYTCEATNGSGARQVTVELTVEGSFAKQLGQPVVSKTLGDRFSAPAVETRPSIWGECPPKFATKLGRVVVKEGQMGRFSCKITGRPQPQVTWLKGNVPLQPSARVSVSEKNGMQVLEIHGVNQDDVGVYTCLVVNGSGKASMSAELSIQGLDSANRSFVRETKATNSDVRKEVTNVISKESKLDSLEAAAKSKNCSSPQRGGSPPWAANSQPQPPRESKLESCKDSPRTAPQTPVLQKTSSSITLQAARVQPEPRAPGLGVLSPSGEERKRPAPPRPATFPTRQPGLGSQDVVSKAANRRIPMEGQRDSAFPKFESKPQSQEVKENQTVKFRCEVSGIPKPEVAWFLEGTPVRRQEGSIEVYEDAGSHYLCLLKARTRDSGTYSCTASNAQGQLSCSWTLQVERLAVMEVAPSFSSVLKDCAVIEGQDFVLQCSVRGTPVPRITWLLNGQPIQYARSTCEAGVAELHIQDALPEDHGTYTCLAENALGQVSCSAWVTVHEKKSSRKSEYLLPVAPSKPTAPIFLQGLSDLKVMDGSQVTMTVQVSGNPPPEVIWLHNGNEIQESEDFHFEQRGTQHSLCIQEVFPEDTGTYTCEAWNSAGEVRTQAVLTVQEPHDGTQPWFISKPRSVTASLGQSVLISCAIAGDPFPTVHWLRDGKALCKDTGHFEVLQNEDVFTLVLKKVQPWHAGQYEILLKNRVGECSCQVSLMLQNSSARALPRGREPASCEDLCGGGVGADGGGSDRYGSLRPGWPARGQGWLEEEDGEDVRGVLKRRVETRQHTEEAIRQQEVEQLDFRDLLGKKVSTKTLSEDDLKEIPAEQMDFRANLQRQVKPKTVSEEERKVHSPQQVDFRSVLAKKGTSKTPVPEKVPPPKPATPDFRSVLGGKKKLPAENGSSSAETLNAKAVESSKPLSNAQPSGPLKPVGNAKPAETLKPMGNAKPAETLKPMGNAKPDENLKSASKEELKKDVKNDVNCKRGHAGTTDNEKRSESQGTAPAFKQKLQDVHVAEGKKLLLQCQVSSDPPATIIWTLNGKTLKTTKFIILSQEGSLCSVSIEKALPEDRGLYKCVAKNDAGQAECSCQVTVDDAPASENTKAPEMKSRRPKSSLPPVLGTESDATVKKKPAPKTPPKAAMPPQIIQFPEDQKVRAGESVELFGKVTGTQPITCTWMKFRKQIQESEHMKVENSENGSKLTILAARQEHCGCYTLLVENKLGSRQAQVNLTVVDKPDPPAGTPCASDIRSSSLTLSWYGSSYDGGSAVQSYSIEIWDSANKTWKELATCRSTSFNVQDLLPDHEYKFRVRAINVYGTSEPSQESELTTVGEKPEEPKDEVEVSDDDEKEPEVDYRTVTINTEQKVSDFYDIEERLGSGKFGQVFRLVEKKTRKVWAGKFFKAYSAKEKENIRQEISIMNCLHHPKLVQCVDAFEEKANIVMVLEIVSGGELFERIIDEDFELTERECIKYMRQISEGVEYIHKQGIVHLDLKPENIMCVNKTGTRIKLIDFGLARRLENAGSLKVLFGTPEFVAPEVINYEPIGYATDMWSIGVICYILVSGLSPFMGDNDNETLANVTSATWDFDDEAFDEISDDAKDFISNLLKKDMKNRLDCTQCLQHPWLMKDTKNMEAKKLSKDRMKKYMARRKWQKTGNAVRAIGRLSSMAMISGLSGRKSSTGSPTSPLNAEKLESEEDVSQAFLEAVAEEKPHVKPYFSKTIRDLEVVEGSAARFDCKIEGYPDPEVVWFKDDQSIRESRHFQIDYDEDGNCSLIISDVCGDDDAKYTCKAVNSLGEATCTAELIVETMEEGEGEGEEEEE
Chain of Tyrosine-protein kinase Lck (Homo sapiens) (P06239 2-509 limits assumed): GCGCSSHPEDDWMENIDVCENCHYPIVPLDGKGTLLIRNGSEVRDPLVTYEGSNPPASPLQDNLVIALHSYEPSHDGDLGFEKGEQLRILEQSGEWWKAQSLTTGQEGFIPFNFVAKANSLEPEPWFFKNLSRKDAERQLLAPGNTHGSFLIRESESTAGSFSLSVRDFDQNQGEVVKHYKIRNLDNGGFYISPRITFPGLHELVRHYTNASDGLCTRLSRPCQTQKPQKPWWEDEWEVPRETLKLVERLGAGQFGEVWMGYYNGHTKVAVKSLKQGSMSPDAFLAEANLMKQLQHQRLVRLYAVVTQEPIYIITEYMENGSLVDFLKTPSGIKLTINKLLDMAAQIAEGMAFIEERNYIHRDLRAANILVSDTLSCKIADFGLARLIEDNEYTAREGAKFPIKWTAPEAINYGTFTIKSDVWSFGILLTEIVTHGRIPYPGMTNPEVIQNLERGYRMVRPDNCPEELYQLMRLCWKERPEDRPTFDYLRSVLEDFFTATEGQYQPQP

For CC(O)CNc1nc(NCc2ccc(-c3ccccn3)cc2)c2[nH]nc(C(C)C)c2n1 (stereo not drawn), the IC50 [1] was over 2000 nM, the Activity [2] was 49% and the Activity [3] was 77%. It also gave an Activity [4] of 77%, an IC50 [5] of 57 nM and an IC50 [6] of 87 nM. For the same molecule, the Activity [7] was “Dose-dependent effect”, the IC50 [8] was 2780 nM and the Activity [9] was “Active”. The Activity [10] was “Dose-dependent effect”, the Activity [11] was “Active” and the inhibition [12] was “Active”. For the same molecule, the Activity [13] was 82%, the Activity [14] was 88% and the Activity [15] was 89%. It also gave an Activity [16] of 90%, an Activity [17] of 92% and an Activity [18] of 96%. For the same molecule, the Activity [19] was 97%, the Activity [20] was over 100% and the Activity [21] was over 100%. The Activity [22] was over 100%, the Activity [23] was over 100% and the Activity [24] was over 100%. The Activity [25] was over 100%, the Activity [26] was over 100% and the Activity [27] was over 100%. It also gave an Activity [28] of over 100%, an Activity [29] of over 100% and an Activity [30] of over 100%. For the same molecule, the Activity [31] was over 100%, the Activity [32] was over 100% and the Activity [33] was “Active”.
